From ChEMBL document CHEMBL3352243, “Ligand-based virtual screening identifies a family of selective cannabinoid receptor 2 agonists” (Bioorg Med Chem, 2015)
≈ marks a conversion by molar mass, not a printed value.

Experiments:
[1] = test system: Liver; test: Half life in mouse liver microsomes in presence of NADPH by LC-MS/MS method; format: ADME
Summary of the method: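 Mouse liver microsomes incubated with compound at 37 °C with NADPH. Reactions stopped with methanol containing internal standard, centrifuged, supernatant analysed by LC–MS/MS.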

[2] = target: T1, Cannabinoid receptor 2 (Homo sapiens, UniProt P34972); test: Agonist activity at human CB2R expressed in CHO cells assessed as reduction in forskolin-induced cAMP accumulation by beta-galactosidase based complementation immunoassay; format: functional, cell-based
Summary of the method: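 hCB2R CHO-K1 cells plated overnight at 37 °C, 5% CO2; anti-cAMP antibody added, then compound (final 0.2% DMSO) with 20 μM forskolin for 30 min at 37 °C. Lysis/substrate 1 h, then EA detection reagent 3 h at room temperature; luminescence read and normalised to forskolin+solvent wells (100%). EC50 by 4-parameter nonlinear fit of pooled 3–4 independent experiments.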
Target sequence in this assay (P34972 whole entry): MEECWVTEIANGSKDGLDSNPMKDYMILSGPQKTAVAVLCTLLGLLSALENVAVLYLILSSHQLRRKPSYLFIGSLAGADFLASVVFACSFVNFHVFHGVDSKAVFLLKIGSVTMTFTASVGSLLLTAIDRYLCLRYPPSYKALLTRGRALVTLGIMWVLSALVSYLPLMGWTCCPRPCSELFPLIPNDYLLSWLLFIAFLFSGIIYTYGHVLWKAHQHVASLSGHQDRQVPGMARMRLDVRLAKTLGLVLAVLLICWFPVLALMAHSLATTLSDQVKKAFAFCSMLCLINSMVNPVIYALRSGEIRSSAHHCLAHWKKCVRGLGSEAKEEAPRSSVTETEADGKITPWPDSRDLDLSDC

[3] = target: T2, Cannabinoid receptor 1 (Homo sapiens, UniProt P21554); test: Agonist activity at human CB1R expressed in CHO cells assessed as reduction in forskolin-induced cAMP accumulation by beta-galactosidase based complementation immunoassay; format: functional, cell-based
Summary of the method: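 CHO-K1 cells expressing hCB1R, 15,000 per well, incubated overnight at 37 °C, 5% CO2, then given anti-cAMP antibody. Compounds were added with 20 μM forskolin (final DMSO 0.2%) for 30 min at 37 °C. Lysis/substrate step 1 h and EA detection 3 h, both at rt in the dark, then luminescence read.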

[4] = target: T2, Cannabinoid receptor 1; test: Displacement of [3H]CP55940 from human CB1R expressed in CHO cells; format: cell-based
Summary of the method: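 Membranes from CHO cells expressing hCB1R incubated with test compound and [3H]CP 55,940 (0.5 nM) for 2 h at 37 °C. Non-specific binding defined with 10 μM WIN-55212. Bound radioligand measured by scintillation counting. Ki from Cheng–Prusoff using radioligand Kd; run in duplicate.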

[5] = target: T1, Cannabinoid receptor 2; test: Displacement of [3H]WIN-55212-2 from human CB2R expressed in CHO cells; format: cell-based
Summary of the method: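 Membranes from CHO cells expressing hCB2R incubated with test compound and tritiated WIN-55212 (0.8 nM), 2 h, 37 °C. Non-specific binding defined with 5 μM WIN-55212. Scintillation counting of bound ligand; Ki via Cheng–Prusoff with radioligand Kd; duplicate.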
Target sequence in this assay (P34972 whole entry): as above

[6] = target: T1, Cannabinoid receptor 2; test: Agonist activity at human CB2R expressed in CHO cells assessed as reduction in forskolin-induced cAMP accumulation at 1 uM by beta-galactosidase based complementation immunoassay; design: reference not given here
Target sequence in this assay (P34972 whole entry, looked up): as the sequence (P34972 whole entry) above

[7] = target: T1, Cannabinoid receptor 2; test: Agonist activity at human CB2R expressed in CHO cells assessed as reduction in forskolin-induced cAMP accumulation at 3 uM by beta-galactosidase based complementation immunoassay; format: functional, cell-based; design: reference not given here
Summary of the method: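 CHO-K1 cells expressing hCB2R, 15,000 per well, incubated overnight at 37 °C, 5% CO2, then anti-cAMP antibody added. Test agent at single concentration with 20 μM forskolin (0.2% DMSO final), 30 min at 37 °C. Lysis/substrate 1 h, then EA reagent 3 h, both at rt in the dark; luminescence read and expressed as % of forskolin+solvent control wells.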
Target sequence in this assay (P34972 whole entry): as above

[8] = Aqueous kinetic solubility of the compound at pH 7 at 37 degC by turbidimetric assay; format: physicochemical; settings: read-out: Kinetic_solubility
Summary of the method: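 Turbidimetric method: DMSO dilutions added to phosphate-buffered saline pH 7.4 at final 1, 3, 10, 30, 100 μM (1% DMSO), 7 replicates per concentration. Incubated 2 h at 37 °C, then absorbance read at 620 nm. Value is the mid-point of the precipitation range between upper and lower solubility limits.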

T2 sequence (P21554 whole entry): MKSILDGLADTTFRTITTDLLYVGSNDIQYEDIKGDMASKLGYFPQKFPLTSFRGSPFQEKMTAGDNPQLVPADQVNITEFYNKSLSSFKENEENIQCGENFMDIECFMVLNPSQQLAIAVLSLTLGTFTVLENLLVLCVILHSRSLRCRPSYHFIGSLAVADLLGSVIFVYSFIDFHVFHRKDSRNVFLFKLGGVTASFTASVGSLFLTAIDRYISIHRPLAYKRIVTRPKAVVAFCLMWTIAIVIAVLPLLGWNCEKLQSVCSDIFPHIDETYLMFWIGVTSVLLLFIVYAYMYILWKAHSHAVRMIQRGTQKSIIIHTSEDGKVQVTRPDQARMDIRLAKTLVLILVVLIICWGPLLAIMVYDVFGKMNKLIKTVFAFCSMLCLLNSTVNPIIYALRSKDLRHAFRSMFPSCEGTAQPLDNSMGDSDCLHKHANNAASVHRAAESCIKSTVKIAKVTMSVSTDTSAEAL

N#Cc1ccccc1CSc1nnc2c3ccccc3n(C(=O)C3CC3)c2n1
t1/2 [1]: < 5 min
EC50 [2]: 181 nM

CCOC(=O)c1ccccc1CSc1nnc2c(n1)[nH]c1ccccc12
EC50 [2]: > 3000 nM

Cc1ccccc1-c1cccc2[nH]c3nc(SCc4ccccc4C#N)nnc3c12
EC50 [2]: 4300 nM

N#Cc1ccccc1CSc1nnc2c3ccccc3n(S(=O)(=O)c3ccccc3)c2n1
t1/2 [1]: < 5 min
EC50 [2]: 76 nM

c1ccc(CSc2nnc3c(n2)[nH]c2ccccc23)cc1
EC50 [3]: > 30000 nM
EC50 [2]: 10000 nM

N#Cc1ccccc1CSc1nnc2c(n1)[nH]c1cccc(Br)c12
t1/2 [1]: 5 min
EC50 [3]: 20000 nM
Ki [4]: 3200 nM
Ki [5]: 22.5 nM
EC50 [2]: 39 nM

CC(C)CCSc1nc(N)c2c3c(sc2n1)COC(C)(C)C3
Activity [6]: 76.7%
Activity [7]: 85.3%

COC(=O)CCCC(=O)n1c2ccccc2c2nnc(SCc3ccccc3C#N)nc21
EC50 [2]: 42 nM
solubility kinetic [8]: 3.75 µM (≈ 1.67 µg/mL)

CCC1(C)Cc2c(sc3nc(SCCC(C)C)nc(N)c23)CO1 (stereo not drawn)
Activity [6]: 111%
Activity [7]: 98.4%

N#Cc1ccccc1CSc1nnc2c3ccccc3n(S(=O)(=O)c3ccccc3[N+](=O)[O-])c2n1
EC50 [2]: > 3000 nM

N#Cc1ccccc1CSc1nnc2c(n1)[nH]c1ccccc12
t1/2 [1]: 46 min
EC50 [3]: > 30000 nM
Ki [4]: > 60000 nM
Ki [5]: 355 nM
EC50 [2]: 112 nM
solubility kinetic [8]: 3.75 µM (≈ 1.19 µg/mL)

Fc1ccccc1CSc1nnc2c3ccccc3n(Cc3ccccc3)c2n1
Ki [4]: 275 nM
Ki [5]: 215 nM
EC50 [2]: 850 nM

CCCCSc1nnc2c(n1)OC(CC)Nc1ccccc1-2 (stereo not drawn)
Activity [6]: 47.8%
Activity [7]: 44.3%

N#Cc1ccccc1CSc1nnc2c(n1)[nH]c1cccc(-c3ccsc3)c12
EC50 [2]: 1760 nM

O=[N+]([O-])c1ccccc1CSc1nnc2c(n1)[nH]c1ccccc12
t1/2 [1]: 43 min
EC50 [3]: > 30000 nM
Ki [4]: > 60000 nM
Ki [5]: 155 nM
EC50 [2]: 33 nM

CCCCSc1nnc(-c2ccccc2N)c(O)n1
Activity [6]: 93.5%
Activity [7]: 61.6%

CCCCn1c2ccccc2c2nnc(SCc3ccccc3C#N)nc21
t1/2 [1]: < 5 min
EC50 [2]: 106 nM

O=C(c1ccccc1)n1c2ccccc2c2nnc(SCc3ccccc3[N+](=O)[O-])nc21
Ki [4]: > 60000 nM
Ki [5]: 235 nM
EC50 [2]: 75 nM

COC(=O)CCC(=O)n1c2ccccc2c2nnc(SCc3ccccc3C#N)nc21
Ki [4]: > 60000 nM
Ki [5]: 360 nM
EC50 [2]: 48 nM
solubility kinetic [8]: 3.75 µM (≈ 1.62 µg/mL)

Clc1ccc(CSc2nnc3c(n2)[nH]c2ccccc23)cc1
EC50 [2]: > 3000 nM

O=[N+]([O-])c1ccccc1CSc1nnc2c(n1)[nH]c1cccc(Br)c12
EC50 [2]: 37 nM

Clc1ccccc1CSc1nnc2c(n1)[nH]c1ccccc12
EC50 [2]: > 3000 nM

CCCCCCSC1=C(C#N)C(c2ccc(Cl)cc2)NC(=O)N1 (stereo not drawn)
Activity [6]: 108%
Activity [7]: 138%

N#Cc1ccccc1CSc1nnc2c3ccccc3n(C(=O)OCc3ccccc3)c2n1
EC50 [2]: > 3000 nM

N#Cc1ccccc1CSc1nnc2c3ccccc3n(C(=O)C3CCCC3)c2n1
Ki [4]: > 60000 nM
Ki [5]: 320 nM
EC50 [2]: 49 nM

CSc1nnc2c(n1)[nH]c1ccccc12
EC50 [2]: > 3000 nM

FC(F)(F)Oc1ccccc1CSc1nnc2c(n1)[nH]c1ccccc12
EC50 [2]: > 3000 nM

Cc1ccc(S(=O)(=O)n2c3ccccc3c3nnc(SCc4ccccc4C#N)nc32)cc1
EC50 [2]: > 3000 nM

C=CCn1c(SCCCC)nc2sc3c(c2c1=O)CC(C)(C)OC3
Activity [6]: 76.3%
Activity [7]: 36.7%

N#Cc1ccccc1CSc1nnc2c3ccccc3n(C(=O)C3CCCCC3)c2n1
Ki [4]: > 60000 nM
Ki [5]: 30 nM
EC50 [2]: 32 nM

N#Cc1ccccc1CSc1nnc2c3ccccc3n(CC3CC3)c2n1
t1/2 [1]: < 5 min
EC50 [2]: 144 nM

N#Cc1ccccc1CSc1nnc2c3ccccc3n(Cc3ccccc3[N+](=O)[O-])c2n1
EC50 [3]: > 30000 nM
Ki [4]: > 60000 nM
Ki [5]: 290 nM
EC50 [2]: 53 nM

N#Cc1ccccc1CSc1nnc2c3ccccc3n(C(=O)c3ccc(F)cc3)c2n1
EC50 [2]: 57 nM

N#Cc1ccccc1CSc1nnc2c3ccccc3n(C(=O)c3ccc(F)cc3C(F)(F)F)c2n1
EC50 [2]: > 3000 nM

c1ccc2c(c1)[nH]c1nc(SCC3CCCCC3)nnc12
EC50 [2]: > 3000 nM

CCCCCCCC1C(=O)NC(=S)N(c2ccccc2)C1=O (stereo not drawn)
Activity [6]: 111%
Activity [7]: 98.1%

N#Cc1ccccc1CSc1nnc2c3ccccc3n(C(=O)c3ccc(OC(F)(F)F)cc3)c2n1
Ki [4]: > 60000 nM
Ki [5]: 380 nM
EC50 [2]: 73 nM

CCCCCCSC1=C(C#N)C(c2ccccc2Cl)NC(=O)N1 (stereo not drawn)
Activity [6]: 98.2%
Activity [7]: 119%

N#Cc1ccccc1CSc1nnc2c(n1)[nH]c1cc(Br)ccc12
EC50 [2]: > 3000 nM

CN(C)c1ccc(C(=O)n2c3ccccc3c3nnc(SCc4ccccc4C#N)nc32)cc1
EC50 [2]: > 3000 nM

CCCCCSc1nnc2c3ccccc3n(C)c2n1
Activity [6]: 129%
Activity [7]: 110%

N#Cc1ccccc1CSc1nnc2c3ccccc3n(C(=O)c3ccco3)c2n1
Ki [4]: > 10000 nM
Ki [5]: 490 nM
EC50 [2]: 46 nM

O=[N+]([O-])c1ccc(CSc2nnc3c(n2)[nH]c2ccccc23)cc1
EC50 [2]: 617 nM

COc1ccc(C(=O)n2c3ccccc3c3nnc(SCc4ccccc4C#N)nc32)cc1OC
EC50 [2]: 160 nM

N#Cc1ccccc1C[S+]([O-])c1nnc2c(n1)[nH]c1ccccc12 (stereo not drawn)
EC50 [2]: 3550 nM

CCCCCCSC1=C(C#N)C(c2cccc(Cl)c2)NC(=O)N1 (stereo not drawn)
Activity [6]: 105%
Activity [7]: 117%

O=C(O)c1ccccc1CSc1nnc2c(n1)[nH]c1ccccc12
EC50 [2]: 2180 nM

CC(=O)n1c2ccccc2c2nnc(SCc3ccccc3C#N)nc21
EC50 [2]: > 3000 nM

Cn1c2ccccc2c2nnc(SCc3ccccc3C#N)nc21
EC50 [2]: > 3000 nM

CCCCCCSC1=C(C#N)C(c2ccc(F)cc2)NC(=O)N1 (stereo not drawn)
Activity [6]: 121%
Activity [7]: 114%

CCCCSc1nnc2c(n1)[nH]c1ccccc12
Activity [6]: 52.1%
EC50 [2]: 296 nM
solubility kinetic [8]: 2 µM (≈ 0.517 µg/mL)
Activity [7]: 57.2%

CCCCCCSC1=C(C#N)C(c2cccc([N+](=O)[O-])c2)NC(=O)N1 (stereo not drawn)
Activity [6]: 63.2%
Activity [7]: 39.9%

N#Cc1ccccc1CSc1nnc2c3ccccc3n(C(=O)c3ccccc3)c2n1
Ki [4]: > 10000 nM
Ki [5]: 300 nM
EC50 [2]: 113 nM
solubility kinetic [8]: 2 µM (≈ 0.843 µg/mL)

N#Cc1ccccc1CSc1nnc2c(n1)[nH]c1cccc(C3CC3)c12
EC50 [2]: 231 nM

CCCCCCSc1nnc2c(n1)[nH]c1ccccc12
Activity [6]: 102%
Activity [7]: 76%

Fc1cccc(F)c1CSc1nnc2c(n1)[nH]c1ccccc12
EC50 [2]: > 3000 nM

N#Cc1ccccc1CSc1nnc2c3ccccc3n(C(=O)N3CCOCC3)c2n1
EC50 [2]: 92 nM
solubility kinetic [8]: 10.5 µM (≈ 4.52 µg/mL)

Fc1ccc(CSc2nnc3c(n2)[nH]c2ccccc23)cc1
EC50 [2]: > 3000 nM

N#Cc1ccccc1CSc1nnc2c3ccccc3n(CC3CCCCC3)c2n1
t1/2 [1]: < 5 min
EC50 [2]: 270 nM

N#Cc1ccccc1CSc1nnc2c3ccccc3n(Cc3ccccc3)c2n1
t1/2 [1]: < 5 min
EC50 [3]: 1550 nM
Ki [4]: 61 nM
Ki [5]: 11 nM
EC50 [2]: 214 nM

FC(F)(F)c1ccccc1CSc1nnc2c(n1)[nH]c1ccccc12
EC50 [2]: > 3000 nM

Fc1ccccc1CSc1nnc2c(n1)[nH]c1ccccc12
EC50 [2]: > 3000 nM

CCn1c2ccccc2c2nnc(SCc3ccccc3C#N)nc21
EC50 [2]: 674 nM

CCCCCSc1nnc2c(n1)[nH]c1ccccc12
Activity [6]: 86.2%
Activity [7]: 73.1%

N#Cc1ccccc1CSc1nnc2c3ccccc3n(C(=O)c3cccc(C(F)(F)F)c3)c2n1
EC50 [2]: 27 nM

N#Cc1ccccc1CSc1nnc2c3ccccc3n(C(=O)c3ccno3)c2n1
Ki [4]: > 60000 nM
Ki [5]: 450 nM
EC50 [2]: 19 nM
solubility kinetic [8]: 6.5 µM (≈ 2.68 µg/mL)

N#Cc1cccc(CSc2nnc3c(n2)[nH]c2ccccc23)c1
EC50 [3]: > 30000 nM
EC50 [2]: 6450 nM

N#Cc1ccccc1CSc1nnc2c(n1)[nH]c1c(Br)cccc12
EC50 [2]: > 3000 nM

Cc1ccc(-c2cccc3[nH]c4nc(SCc5ccccc5C#N)nnc4c23)cc1
EC50 [2]: > 3000 nM

Clc1cccc(CSc2nnc3c(n2)[nH]c2ccccc23)c1
EC50 [2]: > 3000 nM

N#Cc1ccccc1CSc1nnc2c(n1)[nH]c1ccc(Br)cc12
EC50 [2]: > 3000 nM
